Published values of several laboratories.
Compare with care: the assays were run in different laboratories.
EGFR L858R/T790M: Epidermal growth factor receptor (EGFR, Homo sapiens, UniProt P00533, L858R/T790M)
EGFR: Epidermal growth factor receptor (EGFR, Homo sapiens, UniProt P00533)
EGFR T790M: Epidermal growth factor receptor (EGFR, Homo sapiens, UniProt P00533, T790M)
EGFR G719C: Epidermal growth factor receptor (EGFR, Homo sapiens, UniProt P00533, G719C)
EGFR L858R: Epidermal growth factor receptor (EGFR, Homo sapiens, UniProt P00533, L858R)
EGFR L861Q: Epidermal growth factor receptor (EGFR, Homo sapiens, UniProt P00533, L861Q)
EGFR del752-759: Epidermal growth factor receptor (EGFR, Homo sapiens, UniProt P00533, del752-759)

COc1cc2ncnc(Nc3ccc(Oc4ccccc4)cc3C)c2cc1OC — inhibition (EGFR L858R/T790M; enzyme activity, inhibitor; 1 µM): 26%
Oc1cccc(-c2nc(N3CCOCC3)c3oc4ncccc4c3n2)c1 — remaining signal (EGFR; cell-free assay; 0.5 µM): 83.8%
CC(C)[C@@H]1NC(=O)[C@H](CCCNC(=N)N)NC(=O)[C@H](Cc2ccc(O)cc2)NC(=O)[C@H](C(C)C)NC(=O)[C@H](C(C)C)NC(=O)[C@H](CCCNC(=N)N)NC(=O)[C@H](CC(=O)O)NC(=O)[C@H](CC(=O)O)NC(=O)CCNC(=O)[C@H](Cc2ccc(O)cc2)NC(=O)[C@H](Cc2ccc(O)cc2)NC(=O)[C@H](Cc2ccccc2)NC(=O)[C@@H](Cc2ccc(O)cc2)NC(=O)CSC[C@@H](C(=O)NCC(N)=O)NC(=O)CCNC1=O — kon (EGFR; binding, SPR): 258000 M⁻¹ s⁻¹
Cc1cnc(NC2CCOCC2)nc1-n1cnc(C(=O)NC(CN)c2cc(F)cc(Cl)c2)c1 (centres unmarked) — remaining activity (EGFR T790M; enzyme activity, inhibitor, radiometric; 1 µM): 98%
Cc1nccc(COC(=O)N2C[C@@H]3[C@@H](CNC(=O)c4ccc5[nH]nnc5c4)[C@@H]3C2)n1 — remaining binding (Epidermal growth factor receptor (EGFR, Homo sapiens, UniProt P00533, del747-752/P753S); cell-free assay, competition with immobilised ligand; 1 µM): 100%
COc1cc2ncnc(Nc3cccc(Cl)c3)c2cc1OC — remaining signal (EGFR; cell-free assay; 0.5 µM): 0.718%
Nc1ncnc2occ(-c3ccc(NC(=O)Nc4cc(C(F)(F)F)ccc4F)cc3)c12 — remaining signal (EGFR G719C; cell-free assay; 20 µM): 4.2%
C[C@H](NC(=O)c1cnc2n1[C@](C)(Cc1ccc(C#N)cc1)C(=O)N2c1cc(Cl)c(F)c(Cl)c1)C(=O)NC1(c2ccccn2)CC1 — remaining binding (EGFR L858R/T790M; cell-free assay, competition with immobilised ligand; 1 µM): 82%
c1nc2c(Nc3ccc4c(c3)OCCO4)nc(Nc3ccc4c(c3)OCCO4)nc2[nH]1 — activity vs control (EGFR; enzyme activity, inhibitor; 10 µM): 3.5%
COc1cc(-c2cc(-c3ccc(N4CCNCC4)cc3)cnc2N)cc(OC)c1OC — inhibition (EGFR L858R; enzyme activity, inhibitor; 1 µM): 76%
CCc1ccccc1C(=O)Nc1n[nH]c2c(C)c(F)c(C3C(C#N)=C(C)N(C)C(C)=C3C#N)cc12 — remaining binding (EGFR L861Q; cell-free assay, competition with immobilised ligand; 1 µM): 43%
CCC(=O)Nc1cc(Nc2nc(N3CCc4sccc4C3)c3cccnc3n2)c(OC)cc1N1CCSCC1 — inhibition (EGFR L858R/T790M; enzyme activity, inhibitor, ELISA; 0.1 µM): 28.8%
CC/C(=N\NC(=O)NCc1cccc(O)c1)c1ccc(O)c(C)c1O — inhibition (EGFR L861Q; enzyme activity, inhibitor; 0.1 µM): 0.4%
C=CC(=O)Nc1cc(Nc2nc(N3CCc4sccc4C3)c3cccnc3n2)c(OC)cc1N(C)CCN(C)C — inhibition (EGFR L858R/T790M; enzyme activity, inhibitor, ELISA; 0.1 µM): 19.2%
CC(C)[C@@H]1NC(=O)[C@H](CCCNC(=N)N)NC(=O)[C@H](Cc2ccc(O)cc2)NC(=O)[C@H](C(C)C)NC(=O)[C@H](C(C)C)NC(=O)[C@H](CCCNC(=N)N)NC(=O)[C@H](CC(=O)O)NC(=O)[C@H](CC(=O)O)NC(=O)[C@H](C)NC(=O)[C@H](Cc2ccc(O)cc2)NC(=O)[C@H](Cc2ccc(O)cc2)NC(=O)[C@H](Cc2ccccc2)NC(=O)[C@@H](Cc2ccc(O)cc2)NC(=O)CSC[C@@H](C(=O)NCC(N)=O)NC(=O)[C@H](C)NC1=O — kon (EGFR; binding, SPR): 166000 M⁻¹ s⁻¹
Cc1cc(NC(=O)c2cccc3cc(-c4cccc5[nH]nc(N)c45)ccc23)ccc1F — activity vs control (EGFR L858R; enzyme activity, inhibitor; 0.1 µM): 112%
Cc1c(C(=O)O)cc(-c2ccc(C3CCNCC3)cc2)c2ccc(-c3ccc(C(F)(F)F)cc3)cc12 — remaining binding (EGFR del752-759; cell-free assay, competition with immobilised ligand; 1 µM): 100%
COc1ccc(COc2ccc(Cc3cnc(N)nc3N)cc2OC)cc1 — remaining signal (EGFR; cell-free assay; 0.5 µM): 96.9%
COc1cc(N(C)CCN(C)C)c(NC(=O)/C=C/C(C)C)cc1Nc1nc(Nc2cnn(C)c2)c2sccc2n1 — inhibition (EGFR L858R/T790M; enzyme activity, inhibitor, ELISA; 0.1 µM): 34.6%
COc1cc2ncnc(Nc3ccc(Oc4ccccc4)c(C)c3C)c2cc1OC — inhibition (EGFR; enzyme activity, inhibitor; 1 µM): 91%
CN(C)CC#Cc1ccc(OCCCc2sc(N3CCc4cccc(C(=O)Nc5nc6ccccc6s5)c4C3)nc2C(=O)O)c(F)c1 — remaining binding (EGFR G719C; cell-free assay, competition with immobilised ligand; 1 µM): 91%
C=CC(=O)Nc1cccc(Oc2nc(Nc3ccc(N4CCN(C)CC4)cc3)nc3ccsc23)c1 — inhibition (EGFR L858R/T790M; enzyme activity, inhibitor, ELISA; 0.1 µM): 98.4%
CC(=O)c1c(NS(C)(=O)=O)c2cc(-c3ccc(Cl)cc3)c(-c3ccc(Cl)cc3Cl)nc2n(C)c1=O — remaining binding (Epidermal growth factor receptor (EGFR, Homo sapiens, UniProt P00533, del747-750/T751S); cell-free assay, competition with immobilised ligand; 1 µM): 100%
O=C(Nc1cnn(-c2csc(C(=O)NC3COC3)c2)c1)Nc1ccccc1Cl — remaining activity (EGFR; enzyme activity, inhibitor; 5 µM): 99.7%
Cc1ccc(C(=O)Nc2ccc(CN3CCN(C)CC3)c(C(F)(F)F)c2)cc1C#Cc1cnc2cccnn12 — remaining signal (EGFR T790M; cell-free assay; 23.5 nM): 94%
C[C@H](c1cccc(C#N)c1)n1cc(Cl)cc(C(N)=O)c1=N — remaining binding (EGFR del752-759; cell-free assay, competition with immobilised ligand; 1 µM): 99%
Cc1ccc(NC(=O)c2ccc(CN3CCN(C)CC3)cc2)cc1Nc1nc(-c2cccnc2)cs1 — remaining signal (EGFR; cell-free assay; 0.5 µM): 99.6%
CN([C@@H]1CCc2c(CC(=O)O)c3cc(S(C)(=O)=O)ccc3n2C1)S(=O)(=O)c1ccc(F)cc1 — remaining binding (EGFR; cell-free assay, competition with immobilised ligand; 1 µM): 100%
Cc1ccc(NC(=O)c2ccc(C)c(C(F)(F)F)c2)cc1C#Cc1nn(C2CCC(O)CC2)c2ncnc(N)c12 (centres unmarked) — remaining signal (EGFR L858R; cell-free assay; 10 µM): 21%
